We go through ten molecules from paper PMC6142812 (Bioorganic & medicinal chemistry letters, 2018).

Data set [1] deals with other seven mGlu receptors. As to conditions: comparators 1 and 2, previously published; cited from earlier work.
In data set [2] the target is rat mGlu5 (Rattus norvegicus, UniProt P31424). Nature of the data set: Calcium mobilization rat mGlu5 functional assay. Type of data set: cell-based. As to conditions: for fold more active than 11: mGlu5 potency relative to compound 11; for mGlu5 pIC50 (±SEM): rat mGlu5 in HEK293A cells, EC80 glutamate, avg. of n ≥ 3. A general note: A change in cytosolic calcium serves as a functional read-out for many receptors and channels.
rat mGlu5, sequence (P31424 21-1203): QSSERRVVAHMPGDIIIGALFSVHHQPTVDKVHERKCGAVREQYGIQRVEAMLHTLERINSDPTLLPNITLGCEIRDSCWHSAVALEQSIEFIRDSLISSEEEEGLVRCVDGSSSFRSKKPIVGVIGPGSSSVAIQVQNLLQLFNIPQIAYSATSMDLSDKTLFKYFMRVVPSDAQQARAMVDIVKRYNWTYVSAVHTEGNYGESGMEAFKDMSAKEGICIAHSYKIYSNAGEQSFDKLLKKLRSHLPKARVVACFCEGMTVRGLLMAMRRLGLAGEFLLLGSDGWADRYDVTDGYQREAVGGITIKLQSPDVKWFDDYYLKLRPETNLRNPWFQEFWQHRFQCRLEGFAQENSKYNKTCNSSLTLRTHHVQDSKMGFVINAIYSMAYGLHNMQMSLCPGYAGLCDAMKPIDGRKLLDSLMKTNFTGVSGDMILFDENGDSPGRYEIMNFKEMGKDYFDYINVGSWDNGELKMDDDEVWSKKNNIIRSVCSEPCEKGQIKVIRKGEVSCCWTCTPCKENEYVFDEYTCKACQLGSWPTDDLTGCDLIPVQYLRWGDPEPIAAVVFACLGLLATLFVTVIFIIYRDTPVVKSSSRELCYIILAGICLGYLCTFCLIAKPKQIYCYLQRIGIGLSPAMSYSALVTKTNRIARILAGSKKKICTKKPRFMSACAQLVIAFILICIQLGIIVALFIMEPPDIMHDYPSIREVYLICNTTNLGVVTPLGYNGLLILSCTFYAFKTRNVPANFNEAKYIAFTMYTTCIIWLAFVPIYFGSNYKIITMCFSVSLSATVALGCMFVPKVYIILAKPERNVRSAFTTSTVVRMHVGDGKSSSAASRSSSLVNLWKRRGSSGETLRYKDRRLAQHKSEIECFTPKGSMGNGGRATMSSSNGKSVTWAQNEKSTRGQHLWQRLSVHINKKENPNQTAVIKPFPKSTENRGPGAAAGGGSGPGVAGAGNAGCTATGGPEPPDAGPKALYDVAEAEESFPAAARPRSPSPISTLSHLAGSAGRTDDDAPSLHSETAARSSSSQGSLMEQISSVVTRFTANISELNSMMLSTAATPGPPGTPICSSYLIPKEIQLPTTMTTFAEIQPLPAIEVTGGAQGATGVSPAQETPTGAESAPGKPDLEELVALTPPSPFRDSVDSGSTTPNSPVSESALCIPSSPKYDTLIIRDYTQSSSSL

A short description of data set [3]: Stability in rat whole blood at 37 °C. In kind it is in vitro ADME. The note with it: one hour.
Data set [4] can be described thus: Rat pharmacokinetics study, intravenous dosing. Type of data set: in vivo. As to conditions: compound 14; male Sprague-Dawley rats, IV 1.0 mg/kg, n=2. In short, it runs like this: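 Single IV dose of 1.0 mg/kg test compound given to male Sprague-Dawley rats (n=2). Half-life, mean residence time, plasma clearance and steady-state volume of distribution were derived for the parent and for its alcohol metabolite.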

The nature of data set [5]: Metabolic stability in human S9 hepatic fractions with and without NADPH. Type of data set: in vitro ADME. The note with it: for CLHEP (predicted hepatic clearance): QH = 21; for CLint scaled at 1 h: human, liver S9 hepatic fractions, CLINT (intrinsic clearance).
Data set [6] can be described thus: Metabolic stability in rat S9 hepatic fractions with and without NADPH. Type of data set: in vitro ADME. As to conditions: for CLHEP (predicted hepatic clearance): QH = 70; for CLint scaled at 1 h: rat, liver S9 hepatic fractions, CLINT (intrinsic clearance).

In the case of `O=C(Nc1ccc(F)cn1)c1cc(Oc2cncc(F)c2)cn2ncnc12` [Compound 2], the “selectivity vs. other mGlus” value in data set [1] is listed as >500.
Turning to `O=C(Nc1ccc(F)cn1)c1cc(Oc2cncc(F)c2)cc2cccnc12` [Compound 3], the “potency versus mGlu5 (in words)” value in data set [2] (compared with compound 2) was “similarly potent”.
Take `Cc1cccc(NC(=O)c2cc(C(=O)c3cncnc3)cc3cccnc23)n1` [Compound 12]: the “fold more active than 11” value in data set [2] is “more than 10 fold”.
Turning to `O=C(c1cncnc1)c1cc(C(=O)Nc2ccc(F)cn2)c2ncccc2c1` [Compound 13], the “fold more active than 11” value in data set [2] is on record as “more than 10 fold”.
`Cc1csc(NC(=O)c2cc(C(=O)c3cncnc3)cc3cccnc23)n1` [Compound 14]: the “conversion to metabolite (ketone reduction, alcohol 53)” value in data set [3] is “near complete conversion”. Moreover, the “Clp” value in data set [4] worked out at 3430 mL/min/kg.
Usually CLint scaled stands for the capacity of the preparation to metabolise the compound, expressed as a volume cleared per time. Higher therefore signals rapid turnover. For the molecule `Cc1csc(NC(=O)c2cc(C(F)c3cncnc3)cc3cccnc23)n1` (stereo not drawn) [Compound 21], the “CLHEP (predicted hepatic clearance)” value in data set [5] (human S9, +NADPH, CLHEP = (QH × CLINT)/(QH + CLINT)) is 17.3 mL/min/kg; in data set [5] (human S9, −NADPH), 12.6 mL/min/kg; in data set [6] (rat S9, +NADPH, CLHEP = (QH × CLINT)/(QH + CLINT)), 51.8 mL/min/kg; in data set [6] (rat S9, −NADPH), 23.2 mL/min/kg. Further, the intrinsic metabolic clearance (CLint scaled) at 1 h in data set [5] (human S9, +NADPH) amounted to 98.2 mL/min/kg; in data set [5] (human S9, −NADPH), 31.3 mL/min/kg; in data set [6] (rat S9, +NADPH), 199 mL/min/kg; in data set [6] (rat S9, −NADPH), 34.7 mL/min/kg.
For the molecule `N#Cc1ccc(NC(=O)c2cc(C(F)(F)c3cncnc3)cc3cccnc23)nc1` [Compound 32], the “mGlu5 pIC50 (±SEM)” value in data set [2] is recorded as < 4.5.
For `COc1ccnc(NC(=O)c2cc(C(F)(F)c3cncnc3)cc3cccnc23)c1` [Compound 34], in data set [2], the “mGlu5 pIC50 (±SEM)” value was < 4.5.
In the case of `N#Cc1ccnc(NC(=O)c2cc(C(F)(F)c3cncnc3)cc3cccnc23)c1` [Compound 35], in data set [2], the “mGlu5 pIC50 (±SEM)” value is given as < 4.5.
As for `O=C(Nc1nc(C2CC2)cs1)c1cc(C(F)(F)c2cncnc2)cc2cccnc12` [Compound 36], in data set [2] (relative to compound 27 (methyl to cyclopropyl)), the “fold drop in mGlu5 potency” value came to 3.5 fold.
